Bridge positions count the residues as written; N and C are the ends. Square brackets hold non-standard residues; d marks the D form. Peptide text beside a SMILES is read from it. Mpa = O=C(O)CCS
Molecular target: Vasopressin V2 receptor (Sus scrofa) (UniProt P32307)
Test: Affinity towards vasopressin receptor in porcine renal medullary membrane using [3H]LVP
Assay type: cell membranes
Settings: Renal medulla
Outline: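 Pig kidney medullary membrane preparation; displacement of [³H]LVP binding. IC50 taken as the ligand concentration giving 50% inhibition of binding; Kbind calculated by the competitive-inhibition equation Kbind = IC50/(1 + L/KD), with KD the dissociation constant of [³H]LVP.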

Sequence of Vasopressin V2 receptor (Sus scrofa) (P32307 whole entry): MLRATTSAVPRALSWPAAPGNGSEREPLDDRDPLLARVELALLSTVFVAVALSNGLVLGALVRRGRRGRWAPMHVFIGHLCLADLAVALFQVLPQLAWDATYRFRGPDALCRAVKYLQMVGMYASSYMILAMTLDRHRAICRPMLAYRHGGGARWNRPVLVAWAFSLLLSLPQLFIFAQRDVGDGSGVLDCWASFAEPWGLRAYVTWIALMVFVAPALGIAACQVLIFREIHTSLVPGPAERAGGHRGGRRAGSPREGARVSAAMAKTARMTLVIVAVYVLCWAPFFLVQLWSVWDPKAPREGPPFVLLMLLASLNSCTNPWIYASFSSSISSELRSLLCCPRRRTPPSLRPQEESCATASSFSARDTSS

K bind: > 1000 nM
Compound: CC(C)[C@@H]1NC(=O)[C@H](Cc2ccccc2)NC(=O)[C@H](Cc2ccc(O)cc2)NC(=O)CCSSC[C@@H](C(=O)N[C@@H](CCCN=C(N)N)C(=O)N[C@@H](CCCN=C(N)N)C(N)=O)NC(=O)[C@H](CC(N)=O)NC1=O ([Mpa]YFVNCRR-NH2; disulfide 1-6)

— ChEMBL document CHEMBL1123570, “Potent vasopressin antagonists modified at the carboxy-terminal tripeptide tail” (J Med Chem, 1987)
